Assay results taken from ChEMBL document CHEMBL4715780, “Biological evaluation of tetracationic compounds based on two 1,4-diazabicyclo[2.2.2]octane moieties connected by different linkers” (Bioorg Med Chem, 2016).

How the values were obtained:
Escherichia coli = experiment: Antibacterial activity against Escherichia coli ATCC 25922 assessed as bacterial growth inhibition by CLSI protocol based serial microdilution method; assay type: functional
Candida albicans = experiment: Antifungal activity against Candida albicans CEMTC 34 assessed as fungal growth inhibition by CLSI protocol based serial microdilution method; assay type: functional
Method in brief: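 Candida albicans grown in Sabouraud dextrose broth with two-fold serial compound dilutions from water stocks; final inoculum about 5 × 10⁵ CFU/mL. Incubated at 37 °C with orbital shaking (580 rpm). MIC is the lowest concentration preventing growth, by absorbance at 595 nm. MFC is the lowest concentration with no visible growth. Duplicates in two separate experiments.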

Pseudomonas aeruginosa [1] = experiment: Bactericidal activity against Pseudomonas aeruginosa ATCC 9027 assessed as colony forming unit at 5 ug/ml measured at 2 hrs by time kill assay (reference value: 3.6 x 10^5 CFU/ml); assay type: functional; settings: dose 5 µg/ml
Method in brief: (§1)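 Overnight Pseudomonas aeruginosa culture adjusted in Mueller–Hinton broth to about 2.5 × 10⁵ CFU/mL. Compound added at 2.5, 5 or 10 µg/mL, then incubated at 37 °C with shaking (580 rpm) for 22 h. Viable colonies counted on plates at 2, 4, 6, 8 and 22 h. Quantification limit 100 CFU/mL; triplicate.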

Staphylococcus aureus [2] = experiment: Bactericidal activity against […] Staphylococcus aureus ATCC 25923 assessed as colony forming unit at 5 ug/ml measured at 2 hrs by time kill assay (reference value: 10^6 CFU/ml); assay type: functional; settings: dose 5 µg/ml
Method in brief: (§2)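 S. aureus overnight culture was adjusted in MHB to ~8 × 10⁵ CFU/mL. Compound was added and the mixture incubated at 37 °C with shaking (580 rpm) for 22 h. Aliquots were plated for colony counts at 2, 4, 6, 8 and 22 h, with a quantification limit of 100 CFU/mL. Runs were done in triplicate.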

[3] = Selectivity index, ratio of CC50 for MDCK cells to EC50 for Influenza A virus (A/Puerto Rico/8/34 (H1N1)) infected in MDCK cells; assay type: toxicity, cell-based; settings: dog, read-out: Ratio CC50/EC50
Method in brief: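 Ratio of CC₅₀ to EC₅₀, both in MDCK cells, with cytotoxicity run in parallel with the antiviral assay. EC₅₀ is the concentration halving virus production (0.3 log₁₀ EID₅₀ titre drop). It was obtained after 1 h compound pre-incubation, infection, 48 h at 37 °C, and hemagglutination read-out with 1% chicken erythrocytes.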

Proteus vulgaris = experiment: Antibacterial activity against Proteus vulgaris ATCC 6380 assessed as bacterial growth inhibition by CLSI protocol based serial microdilution method; assay type: functional
[4] = Selectivity index, ratio of CC50 for HEK293T cells assessed as reduction in cell viability measured after 24 hrs by MTT assay to MIC for Escherichia coli ATCC 25922 assessed as bacterial growth inhibition by CLSI protocol based serial microdilution method; assay type: toxicity; settings: human, read-out: Selectivity Index
Pseudomonas aeruginosa [5] = experiment: Bactericidal activity against Pseudomonas aeruginosa ATCC 9027 assessed as colony forming unit at 10 ug/ml measured at 22 hrs by time kill assay (reference value: 1.7 x 10^9 CFU/ml); assay type: functional; settings: dose 10 µg/ml; method in brief: as §1
Staphylococcus aureus [6] = experiment: Antibacterial activity against methicillin-resistant Staphylococcus aureus CEMTC 707 assessed as bacterial growth inhibition by CLSI protocol based serial microdilution method; assay type: functional
Pseudomonas aeruginosa [7] = experiment: Bactericidal activity against Pseudomonas aeruginosa ATCC 9027 assessed as colony forming unit at 10 ug/ml measured at 8 hrs by time kill assay (reference value: 2.7 x 10^8 CFU/ml); assay type: functional; settings: dose 10 µg/ml; method in brief: as §1
[8] = Cytotoxicity against HEK293T cells assessed as reduction in cell viability measured after 24 hrs by MTT assay; assay type: cell-based, HEK-293T; settings: human
Method in brief: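 HEK293T or MCF-7 cells in IMDM with 10% FBS, seeded at 20,000 per well and grown overnight. Compounds at […] in fresh medium for 24 h at 37 °C, 5% CO₂. MTT then added for 4 h, precipitate dissolved overnight in SDS-HCl, absorbance read at 570 nm. Viability expressed relative to untreated cells, giving CC₅₀. Duplicate wells, at least two independent repeats.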

Staphylococcus aureus [9] = experiment: Antibacterial activity against methicillin-resistant Staphylococcus aureus CEMTC 675 assessed as bacterial growth inhibition by CLSI protocol based serial microdilution method; assay type: functional
Pseudomonas aeruginosa [10] = experiment: Bactericidal activity against Pseudomonas aeruginosa ATCC 9027 assessed as colony forming unit at 5 ug/ml measured at 6 hrs by time kill assay (reference value: 10^8 CFU/ml); assay type: functional; settings: dose 5 µg/ml; method in brief: as §1
Pseudomonas aeruginosa [11] = experiment: Bactericidal activity against Pseudomonas aeruginosa ATCC 9027 assessed as colony forming unit at 2.5 ug/ml measured at 8 hrs by time kill assay (reference value: 2.7 x 10^8 CFU/ml); assay type: functional; settings: dose 2.5 µg/ml; method in brief: as §1
Pseudomonas aeruginosa [12] = experiment: Bactericidal activity against Pseudomonas aeruginosa ATCC 9027 assessed as reduction in colony forming unit at 10 ug/ml measured at 6 hrs by time kill assay relative to control; assay type: functional; design: scale not given: the % may be the effect or the level left; settings: dose 10 µg/ml; method in brief: as §1
Staphylococcus aureus [13] = experiment: Bactericidal activity against […] Staphylococcus aureus ATCC 25923 assessed as colony forming unit at 1.25 ug/ml measured at 2 hrs by time kill assay (reference value: 10^6 CFU/ml); assay type: functional; settings: dose 1.25 µg/ml; method in brief: as §2
Pseudomonas aeruginosa [14] = experiment: Bactericidal activity against Pseudomonas aeruginosa ATCC 9027 assessed as reduction in colony forming unit at 10 ug/ml measured at 4 hrs by time kill assay relative to control; assay type: functional; design: scale not given: the % may be the effect or the level left; settings: dose 10 µg/ml; method in brief: as §1
Staphylococcus aureus [15] = experiment: Antibacterial activity against methicillin-resistant Staphylococcus aureus CEMTC 1695 assessed as concentration required to inhibit visible growth by CLSI protocol based serial microdilution method; assay type: functional
Pseudomonas aeruginosa [16] = experiment: Antibacterial activity against Pseudomonas aeruginosa ATCC 9027 assessed as bacterial growth inhibition by CLSI protocol based serial microdilution method; assay type: functional
Staphylococcus aureus [17] = experiment: Bactericidal activity against […] Staphylococcus aureus ATCC 25923 assessed as colony forming unit at 5 ug/ml measured at 4 hrs by time kill assay (reference value: 7.8 x 10^6 CFU/ml); assay type: functional; settings: dose 5 µg/ml; method in brief: as §2
Staphylococcus aureus [18] = experiment: Antibacterial activity against methicillin-resistant Staphylococcus aureus CEMTC 1695 assessed as bacterial growth inhibition by CLSI protocol based serial microdilution method; assay type: functional
Staphylococcus aureus [19] = experiment: Antibacterial activity against […] Staphylococcus aureus ATCC 25923 assessed as concentration required to inhibit visible growth by CLSI protocol based serial microdilution method; assay type: functional
Pseudomonas aeruginosa [20] = experiment: Bactericidal activity against Pseudomonas aeruginosa ATCC 9027 assessed as reduction in colony forming unit at 10 ug/ml measured at 22 hrs by time kill assay relative to control; assay type: functional; design: scale not given: the % may be the effect or the level left; settings: dose 10 µg/ml; method in brief: as §1
Pseudomonas aeruginosa [21] = experiment: Bactericidal activity against Pseudomonas aeruginosa ATCC 9027 assessed as colony forming unit at 2.5 ug/ml measured at 6 hrs by time kill assay (reference value: 10^8 CFU/ml); assay type: functional; settings: dose 2.5 µg/ml; method in brief: as §1
Pseudomonas aeruginosa [22] = experiment: Bactericidal activity against Pseudomonas aeruginosa ATCC 9027 assessed as colony forming unit at 5 ug/ml measured at 4 hrs by time kill assay (reference value: 1.2 x 10^7 CFU/ml); assay type: functional; settings: dose 5 µg/ml; method in brief: as §1
Staphylococcus aureus [23] = experiment: Antibacterial activity against methicillin-resistant Staphylococcus aureus CEMTC 1850 assessed as bacterial growth inhibition by CLSI protocol based serial microdilution method; assay type: functional
[24] = Selectivity index, ratio of CC50 for HEK293T cells assessed as reduction in cell viability measured after 24 hrs by MTT assay to MIC for Staphylococcus aureus ATCC 25923 assessed as bacterial growth inhibition by CLSI protocol based serial microdilution method; assay type: toxicity; settings: human, read-out: Selectivity Index

Structure (SMILES) | MIC (Escherichia coli) | MIC (Candida albicans) | Activity (Pseudomonas aeruginosa [1]) | Activity (Staphylococcus aureus [2]) | selectivity ratio [3] | MIC (Proteus vulgaris) | selectivity ratio at 24 h [4] | Activity (Pseudomonas aeruginosa [5]) | MIC (Staphylococcus aureus [6]) | Activity (Pseudomonas aeruginosa [7]) | CC50 at 24 h [8] | MIC (Staphylococcus aureus [9]) | Activity (Pseudomonas aeruginosa [10]) | Activity (Pseudomonas aeruginosa [11]) | Activity (Pseudomonas aeruginosa [12]) | Activity (Staphylococcus aureus [13]) | Activity (Pseudomonas aeruginosa [14]) | MBC (Staphylococcus aureus [15]) | MIC (Pseudomonas aeruginosa [16]) | Activity (Staphylococcus aureus [17]) | also measured
CCCCCCCCCCCC[N+]12CC[N+](CCC[N+]34CC[N+](CCCCCCCCCCCC)(CC3)CC4)(CC1)CC2 | 1.6 µg/mL | 3.1 µg/mL | <100 CFU/ml | <100 CFU/ml | 7 | 100 µg/mL | 4 | <100 CFU/ml | 0.5 µg/mL | <100 CFU/ml | 6.5 µg/mL | 0.5 µg/mL | <100 CFU/ml | <100 CFU/ml | >=99.9% | <100 CFU/ml | >=99.9% | 1 µg/mL | 1.6 µg/mL | <100 CFU/ml | MIC (Staphylococcus aureus [18]): 1 µg/mL; MBC (Staphylococcus aureus [19]): 1.2 µg/mL; Activity (Pseudomonas aeruginosa [20]): >=99.9%; Activity (Pseudomonas aeruginosa [21]): <100 CFU/ml; Activity (Pseudomonas aeruginosa [22]): <100 CFU/ml; MIC (Staphylococcus aureus [23]): 1 µg/mL; selectivity ratio at 24 h [24]: 22
CCCCCCCCCCCC[N+]12CC[N+](Cc3ccccc3C[N+]34CC[N+](CCCCCCCCCCCC)(CC3)CC4)(CC1)CC2 | 1.6 µg/mL | 3.1 µg/mL | 130 CFU/ml | <100 CFU/ml | 2 | 100 µg/mL | 3 | <100 CFU/ml | 0.5 µg/mL | <100 CFU/ml | 4 µg/mL | 0.5 µg/mL | <100 CFU/ml | 300 CFU/ml | >=99.9% | <670 CFU/ml | >=99.9% | 1 µg/mL | 1.6 µg/mL | <100 CFU/ml | MIC (Staphylococcus aureus [18]): 1 µg/mL; MBC (Staphylococcus aureus [19]): 1.2 µg/mL; Activity (Pseudomonas aeruginosa [20]): >=99.9%; Activity (Pseudomonas aeruginosa [21]): <100 CFU/ml; Activity (Pseudomonas aeruginosa [22]): <100 CFU/ml; MIC (Staphylococcus aureus [23]): 0.5 µg/mL; selectivity ratio at 24 h [24]: 7
